Assay results collected from several papers.
Each line is one published result; the experiments were not run side by side.
Target: MAP kinase-interacting serine/threonine-protein kinase 1 (MKNK1, Homo sapiens, UniProt Q9BUB5)

Compound	assay	setting	remaining binding
O=C(NCCCC1CCCCC1)c1ccc(CNC(=O)c2cnn(-c3ccccc3)c2C(F)(F)F)cc1	cell-free assay, competition with immobilised ligand	0.1 µM	98%
Cc1cnc(Nc2ccc(C(=O)N3CCC(N4CCCC4)CC3)cc2)nc1-c1cc2ccccc2s1	binding, competition with immobilised ligand	1 µM	48%
CN(C)c1ncc(F)c(-c2cnn3ncccc23)n1	binding	1 µM	62%
C[C@@H]1CN(c2cc(-c3n[nH]c4ccc(OC5(C)CC5)cc34)ncn2)C[C@H](C)O1	cell-free assay, competition with immobilised ligand	0.1 µM	67%
CC(C)(C)c1ccc(-c2nc(CBr)nn2-c2cccc(O)c2)cc1	cell-free assay, competition with immobilised ligand	10 µM	57%
c1cnn2ncc(-c3ccnc(N4CCC45COC5)n3)c2c1	binding	1 µM	53%
C[C@@H]1CN(c2ccc3ncc(-c4ccc5[nH]nc(C6CC6)c5c4)n3n2)C[C@H](C)O1	binding, competition with immobilised ligand	50 nM	92%
CN(CCCC(F)(F)F)c1nccc(-c2cnn3ncccc23)n1	binding	1 µM	100%
O=C(c1ccc(Nc2nccc(-c3cc4ccccc4s3)n2)cc1)N1CCC(N2CCCC2)CC1	binding, competition with immobilised ligand	1 µM	18%
O=C(NCC1CCOCC1)c1n[nH]cc1NC(=O)c1c(F)cccc1F	binding, competition with immobilised ligand	1 µM	88%
N[C@H]1CCN(c2nccc(-c3cnn4ncccc34)n2)C1	binding	1 µM	90%
N#Cc1ccccc1CSc1nnc2c(n1)[nH]c1ccccc12	binding, competition with immobilised ligand	10 µM	98%
CS(=O)(=O)N1CCCC(NC(=O)[C@H](CCC2CCCCC2)NC(=O)c2ccc(CNC(=O)c3cnc4ccccn34)cc2)C1 (stereo partly shown)	cell-free assay, competition with immobilised ligand	0.1 µM	100%
O=C(NCCCN1CCOCC1)c1ccc(Nc2nccc(-c3cc4ccccc4s3)n2)cc1	binding, competition with immobilised ligand	1 µM	43%
CS(=O)(=O)c1cc(C2(NC(=O)c3cncc4c3cnn4-c3ccc(F)cc3)CC2)ccn1	cell-free assay, competition with immobilised ligand	1 µM	47%
CC1CCCN1c1nccc(-c2cnn3ncccc23)n1 (stereo not shown)	binding	1 µM	89%
C=CC(=O)N1CCC(C(=O)NCC(=O)N2CCN(c3nc(-c4cnc(N)nc4C(F)F)nc(N4CCOCC4)n3)CC2)CC1	binding, competition with immobilised ligand	1 µM	83%
CO[C@@H](C)c1c(Nc2ccc([C@H](N(C)C(=O)C3CCS(=O)(=O)CC3)C(F)(F)F)cc2)cnc2cc(Cl)nn12	cell-free assay, competition with immobilised ligand	1 µM	100%
F[C@@H]1CCN(c2nccc(-c3cnn4ncccc34)n2)C1	binding	1 µM	100%
CNC(=O)[C@@H]1CC[C@@H](n2c(-c3ccc4cnccc4c3)nc3ccc(C(=O)NCc4cccc(C(N)=O)c4)cc32)C1	binding, competition with immobilised ligand	1 µM	100%
C[C@@H]1CCN(c2nccc(-c3cnn4ncccc34)n2)C1	binding	1 µM	74%
CCS(=O)(=O)c1cc2cc(C[C@@](O)(CC(C)(C)c3ccc(F)cc3C(N)=O)C(F)(F)F)[nH]c2cn1	cell-free assay, competition with immobilised ligand	1 µM	46%
COc1cnc(Nc2cccc(S(N)(=O)=O)c2)nc1N1CCN(c2ccccc2)CC1	binding, competition with immobilised ligand	1 µM	83%
CC(=O)N1CCC(c2ccc(C(=O)NC(=N)N)cc2C(F)(F)F)CC1	cell-free assay, competition with immobilised ligand	1 µM	100%
c1cncc(-c2cccc(Nc3nccc(NC4CCCCC4)n3)c2)c1	binding, competition with immobilised ligand	10 µM	89%
